Assay results reported in ChEMBL document CHEMBL1641429, “Synthesis and xanthine oxidase inhibitory activity of 7-methyl-2-(phenoxymethyl)-5H-[1,3,4]thiadiazolo[3,2-a]pyrimidin-5-one derivatives” (Bioorg Med Chem, 2011).
pIC50: −log10 of the molar value.

Key:
[1] = molecular target: Xanthine dehydrogenase/oxidase (Rattus norvegicus, UniProt P22985); assay: Inhibition of rat liver xanthine oxidase by spectrophotometry
Summary of the method: (§1)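 Enzyme source: for line 2, supernatant of centrifuged rat liver homogenate stored at −80 °C; for line 1, commercial microbial XO run the same way. Mix of 50 mM potassium phosphate pH 7.5, 0.3 mM EDTA and enzyme. Reaction started with xanthine substrate plus test compound. Uric acid read at 292 nm at 10 min intervals, ambient temperature. % inhibition versus control without compound; triplicates. Protein by Lowry, BSA standard.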

[2] = molecular target: Xanthine dehydrogenase/oxidase (Bos taurus, UniProt P80457); assay: Inhibition of bovine milk xanthine oxidase by spectrophotometry
Xanthine dehydrogenase/oxidase (Bos taurus, UniProt P80457), sequence (P80457 whole entry): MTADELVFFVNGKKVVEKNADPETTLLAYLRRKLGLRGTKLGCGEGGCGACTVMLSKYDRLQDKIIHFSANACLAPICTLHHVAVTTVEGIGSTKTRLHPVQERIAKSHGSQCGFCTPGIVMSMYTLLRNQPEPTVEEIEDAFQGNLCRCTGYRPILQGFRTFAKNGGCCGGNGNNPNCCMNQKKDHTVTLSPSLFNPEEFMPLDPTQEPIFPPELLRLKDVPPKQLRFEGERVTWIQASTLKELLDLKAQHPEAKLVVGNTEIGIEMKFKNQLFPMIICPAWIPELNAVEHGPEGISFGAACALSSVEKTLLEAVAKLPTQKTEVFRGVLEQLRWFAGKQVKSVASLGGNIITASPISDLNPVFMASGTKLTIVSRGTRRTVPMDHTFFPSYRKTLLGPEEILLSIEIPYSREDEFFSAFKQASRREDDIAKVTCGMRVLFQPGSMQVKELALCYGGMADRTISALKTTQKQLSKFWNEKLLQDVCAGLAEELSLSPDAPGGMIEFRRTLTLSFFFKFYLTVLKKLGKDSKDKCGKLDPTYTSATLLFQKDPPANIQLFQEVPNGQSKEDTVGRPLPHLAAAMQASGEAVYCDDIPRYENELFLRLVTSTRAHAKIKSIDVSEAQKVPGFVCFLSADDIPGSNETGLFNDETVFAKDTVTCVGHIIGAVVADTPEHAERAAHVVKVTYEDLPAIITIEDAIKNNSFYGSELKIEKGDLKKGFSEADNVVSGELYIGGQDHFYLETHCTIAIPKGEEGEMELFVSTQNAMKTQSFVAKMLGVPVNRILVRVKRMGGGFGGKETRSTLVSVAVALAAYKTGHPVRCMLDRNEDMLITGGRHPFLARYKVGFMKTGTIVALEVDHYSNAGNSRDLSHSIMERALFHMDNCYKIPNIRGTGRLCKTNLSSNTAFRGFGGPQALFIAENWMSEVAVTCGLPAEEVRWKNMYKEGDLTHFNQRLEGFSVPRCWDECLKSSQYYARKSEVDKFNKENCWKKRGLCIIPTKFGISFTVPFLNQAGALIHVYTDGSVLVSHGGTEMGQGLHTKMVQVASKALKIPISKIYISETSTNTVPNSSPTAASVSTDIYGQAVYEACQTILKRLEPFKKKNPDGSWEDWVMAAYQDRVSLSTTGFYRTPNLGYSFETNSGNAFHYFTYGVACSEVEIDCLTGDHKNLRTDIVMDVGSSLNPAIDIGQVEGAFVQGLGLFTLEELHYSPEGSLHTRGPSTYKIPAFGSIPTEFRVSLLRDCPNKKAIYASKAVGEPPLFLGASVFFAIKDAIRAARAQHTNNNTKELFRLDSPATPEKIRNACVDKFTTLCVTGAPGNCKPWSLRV

[3] = Inhibition of microbial xanthine oxidase by spectrophotometry
Summary of the method: as §1, with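 “compound.” for “compound. Uric acid read at 292 nm at 10 min intervals, ambient temperature. % inhibition versus control without compound; triplicates.”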

Xanthine dehydrogenase/oxidase (Rattus norvegicus, UniProt P22985), sequence (P22985 whole entry): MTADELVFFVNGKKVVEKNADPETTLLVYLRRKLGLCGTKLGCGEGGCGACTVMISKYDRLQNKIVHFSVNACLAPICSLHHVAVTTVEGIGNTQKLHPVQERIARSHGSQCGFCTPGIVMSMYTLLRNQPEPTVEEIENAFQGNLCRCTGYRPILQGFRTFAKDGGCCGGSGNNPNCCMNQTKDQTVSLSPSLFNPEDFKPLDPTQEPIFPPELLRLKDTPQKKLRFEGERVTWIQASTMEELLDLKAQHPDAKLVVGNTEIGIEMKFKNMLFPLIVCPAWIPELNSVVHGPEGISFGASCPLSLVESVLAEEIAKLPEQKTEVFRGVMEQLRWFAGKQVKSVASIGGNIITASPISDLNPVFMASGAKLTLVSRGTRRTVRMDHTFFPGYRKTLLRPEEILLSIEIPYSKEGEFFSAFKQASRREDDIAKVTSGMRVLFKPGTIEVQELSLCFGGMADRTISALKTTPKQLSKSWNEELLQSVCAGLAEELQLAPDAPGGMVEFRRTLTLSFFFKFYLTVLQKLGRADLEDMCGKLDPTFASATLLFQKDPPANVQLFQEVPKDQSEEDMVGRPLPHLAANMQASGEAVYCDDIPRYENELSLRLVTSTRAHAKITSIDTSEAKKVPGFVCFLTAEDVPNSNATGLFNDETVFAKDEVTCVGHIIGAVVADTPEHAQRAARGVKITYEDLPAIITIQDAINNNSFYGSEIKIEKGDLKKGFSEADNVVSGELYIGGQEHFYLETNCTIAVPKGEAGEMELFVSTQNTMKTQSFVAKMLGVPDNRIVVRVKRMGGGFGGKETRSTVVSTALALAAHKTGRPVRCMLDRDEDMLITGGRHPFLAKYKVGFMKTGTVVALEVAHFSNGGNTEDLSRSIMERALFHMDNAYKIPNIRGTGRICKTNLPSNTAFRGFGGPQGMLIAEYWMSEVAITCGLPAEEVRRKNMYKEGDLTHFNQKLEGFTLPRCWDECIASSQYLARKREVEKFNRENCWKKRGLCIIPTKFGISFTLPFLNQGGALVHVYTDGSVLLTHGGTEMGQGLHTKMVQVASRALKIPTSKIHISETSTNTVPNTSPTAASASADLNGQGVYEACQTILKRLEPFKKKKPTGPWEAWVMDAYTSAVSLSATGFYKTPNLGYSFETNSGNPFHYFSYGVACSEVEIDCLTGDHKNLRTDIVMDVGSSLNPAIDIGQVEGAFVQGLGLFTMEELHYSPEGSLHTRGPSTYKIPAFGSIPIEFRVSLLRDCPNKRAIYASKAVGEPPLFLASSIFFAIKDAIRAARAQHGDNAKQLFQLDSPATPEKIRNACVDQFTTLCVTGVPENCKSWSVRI

| pIC50 [1] | pIC50 [2] | pIC50 [3] | Structure (SMILES) |
| --- | --- | --- | --- |
| 6.54 | 6.57 | 6.57 | COc1ccc(OCc2nn3c(=O)cc(C)nc3s2)cc1 |
| 6.38 | 6.22 |  | Cc1cc(=O)n2nc(COc3ccccc3Br)sc2n1 |
| 5.59 |  |  | Cc1cc(=O)n2nc(COc3cccc(Br)c3)sc2n1 |
| 5.21 |  |  | Cc1cc(=O)n2nc(COc3cccc(Cl)c3)sc2n1 |
| 5.99 |  | 6.08 | Cc1ccc(OCc2nn3c(=O)cc(C)nc3s2)cc1 |
| 6.21 | 6.20 | 6.22 | Cc1cc(=O)n2nc(COc3ccc(Cl)c(C)c3)sc2n1 |
| 5.74 | 5.78 | 5.74 | Cc1cc(=O)n2nc(COc3ccccc3Cl)sc2n1 |
| 5.69 | 5.60 |  | Cc1cc(=O)n2nc(COc3ccc([N+](=O)[O-])cc3)sc2n1 |
| 5.70 |  | 5.78 | Cc1cc(=O)n2nc(COc3cccc(F)c3)sc2n1 |
| 6.26 |  |  | Cc1cc(=O)n2nc(COc3ccccc3)sc2n1 |
|  |  | 5.65 | Cc1cc(=O)n2nc(COc3ccc(F)cc3)sc2n1 |
| 6.23 |  |  | Cc1cc(=O)n2nc(COc3ccccc3F)sc2n1 |
| 6.44 | 6.49 | 6.46 | Cc1cc(=O)n2nc(COc3ccccc3C)sc2n1 |
| 6.35 | 6.34 | 6.37 | Cc1cc(=O)n2nc(COc3ccc(Cl)cc3)sc2n1 |
| 5.97 | 5.99 | 5.96 | Cc1cccc(OCc2nn3c(=O)cc(C)nc3s2)c1 |
| 5.75 | 5.74 | 5.76 | Cc1ccc(OCc2nn3c(=O)cc(C)nc3s2)c(C)c1 |
